In the library only some 3.5% were active in any assay of this set; here they are far more common.
RGS4 act = potentiators or activators of RGS4 | HEK293 M3R/inducible RGS4, carbachol calcium flux Fluo4; stronger effect = lower value | B-score at 10 µM | 0.92% of 310,000 active | AID 463111;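 active = B-score of the integrated calcium signal more than 4 SD below the library mean, with starting fluorescence not abnormally high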;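 also: negative B-score means reduced calcium response which marks RGS4 activation or potentiation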
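System: HEK293 FlpIn-TREx cells, stable M3R, doxycycline-inducible RGS4. Timing: overnight RGS4 induction, 30 min dye load 37 °C, 20 min compound RT. Also added: carbachol, ECmax concentration. Measured by: Fluo4 fluorescence kinetic imaging of calcium. Evaluation: integrated calcium ratio converted to B score.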
RGS4 inh = human RGS4 inhibition | P49798 | HEK293 M3R/RGS4 inducible, Fluo-4 calcium flux; stronger effect = higher value; triggered by carbachol at its EC20 | B-score at 10 µM | 0.45% of 310,000 active;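 active = B-score, a plate-corrected calcium signal, over three deviations above library mean, with baseline fluorescence within five deviations of library mean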;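 also: RGS4 expression induced by doxycycline in cells with stable M3 receptor; B-score is computed from the integrated fluorescence ratio over baseline after carbachol; higher B-score means a larger calcium signal and so more RGS4 inhibition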
Target sequence (P49798 whole entry, looked up): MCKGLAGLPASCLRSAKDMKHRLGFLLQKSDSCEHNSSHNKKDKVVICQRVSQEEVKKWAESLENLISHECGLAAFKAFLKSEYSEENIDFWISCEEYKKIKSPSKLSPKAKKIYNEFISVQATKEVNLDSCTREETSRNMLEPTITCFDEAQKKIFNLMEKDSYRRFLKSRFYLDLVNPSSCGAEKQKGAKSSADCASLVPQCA
MrgX1 ag = human MrgX1 receptor agonism, primary screen; Q96LB2; MrgX1-HEK293 cells, Fluo-4 calcium fluorescence, agonist mode; stronger effect = higher value; B-score at 10 µM; 0.44% of 310,000 active;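 active = calcium response B-score plate-corrected fluorescence ratio at least 3 library SD, with starting fluorescence B-score inside 5 SD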
Target sequence (Q96LB2 whole entry, looked up): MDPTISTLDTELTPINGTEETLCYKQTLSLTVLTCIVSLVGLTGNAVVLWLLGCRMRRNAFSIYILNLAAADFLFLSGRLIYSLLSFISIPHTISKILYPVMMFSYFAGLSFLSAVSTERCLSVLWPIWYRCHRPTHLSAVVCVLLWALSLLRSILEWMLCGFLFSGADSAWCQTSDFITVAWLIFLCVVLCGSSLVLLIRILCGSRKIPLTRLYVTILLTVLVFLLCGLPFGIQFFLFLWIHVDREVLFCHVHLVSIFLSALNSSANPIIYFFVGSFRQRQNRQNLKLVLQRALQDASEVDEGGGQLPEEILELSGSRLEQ
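Test system: HEK293 cells stably expressing human MrgX1 receptor; amount: 15,000 cells per well; doses: compound delivered in addition one of three; times: overnight plating before 1 h dye loading; detection: Fluo-4 NW calcium-flux fluorescence, kinetic read; read-out basis: B-scored fluorescence response ratio; controls: positive and negative controls per plate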
MrgX1 PAM = human MrgX1 positive allosteric modulation, primary screen; B-score at 10 µM; Q96LB2; 0.63% of 310,000 active; MrgX1-HEK293, Fluo-4 calcium flux, FDSS; stronger effect = higher value;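 active = plate-corrected calcium response at least 3 library SD above typical, normal starting fluorescence, not activating the receptor alone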;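 also: compound read alongside a low EC10 to EC30 dose of BAM8-22 agonist; peak minus trough fluorescence over baseline measured at the second addition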
MrgX1 antag = antagonists of human MrgX1 receptor; 1.3% of 310,000 active; MRGX1-HEK293 calcium flux, Fluo-4, BAM8-22 antagonism; stronger effect = lower value; Q96LB2; B-score at 10 µM;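 active = calcium-response B-score plate-corrected more than 3 library SD below zero, starting fluorescence within 5 deviations, no agonist response on first addition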;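 also: peak minus trough fluorescence over baseline after final BAM8-22 challenge near maximal dose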
Numbers without * were called inactive; i = inactive; . = no result given; ! = a repeat was not active.

SMILES	RGS4 act	RGS4 inh	MrgX1 ag	MrgX1 PAM	MrgX1 antag
O=C(COc1ccc([N+](=O)[O-])cc1Cl)NCCc1ccccc1	i	i	i	9*	i
O=C(N/N=C/c1ccc2c(c1)OCO2)C1CC1	i	i	i	i	-5.4*
O=C(O)/C=C/C(=O)OC1CC2CCC1C2 (centres undefined)	i	i	i	i	i
CCCCCCCCn1c2c(c(=N)c3ccccc31)CCC2	i	i	.	.	.
O=C(Nc1nc(SCc2ccc(F)cc2)ns1)c1ccco1	i	8.2*	i	i	i
CCCCCCCc1n[nH]c(=S)n1Cc1ccccc1	i	i	i	i	i
CC(C(=O)NN)c1ccc([N+](=O)[O-])cc1 (centres undefined)	i	i	i	9.2*	i
COc1ccc(-n2c(SCC(=O)Nc3ccccc3C)nc(O)c(Cc3ccccc3)c2=O)cc1	i	i	i	i	i
CC1CCN(C(=O)CSc2n[nH]c(-c3cccs3)n2)CC1	i	i	i	i	i
CCS(=O)(=O)C1=NN2C(=N)/C(=C\c3ccc(OC(=O)c4ccco4)c(Br)c3)C(=O)N=C2S1	i	i	73*	i	i
COc1ccccc1-n1c(-c2ccccc2)c[n+]2c1CCc1ccccc1-2	-7.9*!	i	i	i	i
O=C(Nc1cccc(-c2csc(Nc3ccccc3)n2)c1)c1ccccc1	-7.3*	i	i	i	i
O=S(=O)(Nc1ccc2c(c1)OCCO2)c1cnc[nH]1	i	i	i	i	i
Nc1cc(=O)[nH]c(SCc2cccc3ccccc23)n1	i	i	i	i	i
CCCOC(=O)/C(C(N)=NCc1ccccc1)=C(\O)OCCC	i	i	28*	i	i
COc1ccc(-c2noc(CCC(=O)N3CCN(Cc4ccccc4)CC3)n2)cc1	i	i	i	i	-5.3*
O=S(=O)(c1ccc(NC(=S)NCc2ccncc2)cc1)N1CCCCC1	i	i	i	i	i
O=C1/C(=C/c2ccc(F)cc2)SC(=S)N1Nc1ncc(C(F)(F)F)cc1Cl	-10*	i	i	i	i
Cc1ccc(C(C)C)c(OCc2nn(CC(=O)c3ccc(Cl)cc3)c3[n+]2CCCCC3)c1	-7.4*	i	i	i	i
COc1ccc(-c2cc(C(=O)N(C)CCc3ccc(OC)c(OC)c3)c3ccccc3n2)cc1	i	i	i	i	i
Cc1onc(-c2c(F)cccc2Cl)c1C(=O)NC(=S)Nc1c(C)n(C)n(-c2ccccc2)c1=O	-9.9*	i	i	i	i
NC(=O)c1cc2ccncc2c2ccccc12	i	i	i	i	i
CCOC(=O)c1c(NC(C)=O)sc2c(OCC(O)CN(CC)CC)c(Br)ccc12 (centres undefined)	-7.6*	i	i	i	i
CCCCNC(=O)COC(=O)CCC(=O)c1ccc(F)cc1	i	i	i	i	-6.1*
O=[N+]([O-])c1cccc(N/N=C/c2cc([N+](=O)[O-])ccc2O)c1	i	i	i	i	i
SMILES	RGS4 act	RGS4 inh	MrgX1 ag	MrgX1 PAM	MrgX1 antag
C[C@H](Nc1ncnc2sc3c(c12)CCC3)C(=O)O	i	i	i	i	i
CC(OC(=O)/C(C#N)=C/c1ccc(N(C)C)cc1)C(=O)N(C)Cc1ccccc1 (centres undefined)	i	i	i	i	i
O=C(/C=C/c1cccc([N+](=O)[O-])c1)c1ccco1	i	i	56*	i	i
O=C(Cc1cccs1)NNC(=S)NC(=O)c1ccc(F)c(F)c1	i	i	61*	i	i
Oc1ccccc1/C=N/n1cnn(Cc2ccccc2Cl)c1=S	i	i	i	i	-6.1*
CC(=O)Oc1ccc(N2C(=O)C3C(C2=O)C(C(=O)c2ccc(Cl)cc2)N2CCCC32)cc1 (centres undefined)	i	i	30*	i	i
Cc1nn(-c2ccc([N+](=O)[O-])cc2)c2c1C(c1cccc(Br)c1)N1C(=N2)C(=O)Nc2ccccc21 (centres undefined)	i	i	i	i	-5.8*
CCCN(CC(=O)Nc1ccccc1C)C(=O)c1ccc(Cl)c(S(=O)(=O)N2CCCC2)c1	i	i	i	i	i
O=C(NC1CCCCC1)c1sc(=S)n2c1[nH]c(=O)c1ccccc12	i	i	47*	i	i
NC(=O)N/N=C/c1ccccc1OCC(=O)NCc1ccccc1	i	i	i	i	-4.8*
CCN1CCSc2ccc(C(=O)NCc3ccc(OC(C)C)cc3)cc21	i	i	i	i	i
CCCCCCCCN1[C@@H](CC(=O)OC)c2cc(F)ccc2S1(=O)=O	i	i	i	i	i
CC(=O)OC1COC(OC2C(O)C(C)OC(OC3C(OC4CCC5(C)C(CCC6(C)C5CC=C5C7CC(C)(C)CCC7(C(=O)O)CCC56C)C4(C)CO)OCC(O)C3O)C2O)C(O)C1OC(C)=O (centres undefined)	.	.	219*	i	i
O=C(O)c1ccc(N=Nc2c(O)[nH]c3ccccc23)cc1	i	i	i	i	i
C=C1CCN([C@H](C(=O)OCc2ccc(C)cc2)C(C)C)S(=O)(=O)c2ccccc21	.	.	i	i	i
Cc1cc(C)c(S(=O)(=O)/N=C2/C=C(Sc3ncn[nH]3)C(=O)c3ccccc32)cc1C	.	.	i	6.8*	i
CCCCCc1c2c(cc(O)c1C(=O)O)OC(=O)c1c(cc(OC)cc1C(=O)CCCC)O2	-7*	i	i	i	-7.9*
COc1cc(/C=C2/C(=N)N3N=C(CC(=O)N4CCOCC4)SC3=NC2=O)ccc1OCc1ccc(F)cc1	i	i	i	16*	i
N#C/C(=C/c1ccccc1)C(=O)NCc1ccccc1	i	i	i	i	i
CC(C)CC(=O)NC(C)C(c1cccs1)N1CCOCC1 (centres undefined)	i	i	i	i	i
O=S(=O)(Nc1nc2ccccc2s1)c1cc(F)ccc1F	i	i	i	i	i
O=S(=O)(Nc1nc(-c2sccc2Cl)cs1)c1cc(Cl)ccc1Cl	i	i	i	i	i
CCN(CC)CCn1c(=S)[nH]c2ccc(Br)cc2c1=O	i	i	i	i	i
Cc1ccc(S(=O)(=O)/N=c2\ccc(Cl)cn2C(F)F)cc1	i	i	i	i	i
